Activity calls are given as the source filed them. The rule behind the calls is not given here.
Experiments:
[1] = In vivo modulation of gamma secretase in transgenic J20 mouse overexpressing human APP assessed as reduction in plasma amyloid beta38 level at 50 mg/kg, po administered via gavage for 3 consecutive days and measured after 4 hrs post last dose on day 3 by meso scale discovery relative to control; type: functional; design: scale not given: the % may be the effect or the level left; conditions: time 3 day
Outline: (§1)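 Female J20 mice, 5–6 months old (n=5/dose), dosed orally at 25, 50 or 100 mg/kg or with vehicle (5% NMP/95% PEG300) for 3 consecutive days. Plasma was taken 4 h after the final dose. Aβ38/40/42 measured by Meso Scale multiplex immunoassay, with % reduction relative to vehicle. Mean ± SEM, ANOVA.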

[2] = target: Gamma-secretase (Homo sapiens) (UniProt Q96BI3+Q9NZ42+Q8WW43+P49768+Q92542+P49810); test: Modulation of gamma secretase in human SH-SY5Y cells overexpressing wild type APP751 assessed as effect on total amyloid beta level by meso scale discovery; type: cell-based
Outline: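 SHSY5Y cells stably overexpressing wild-type human APP751 treated with the compound over a concentration range. Aβ38, Aβ40, Aβ42 and total Aβ in the medium measured by MSD triplex immunoassay (4G8 detection, 2 h at room temperature). Concentrations back-fitted from standard curves.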

[3] = Metabolic stability in human liver microsomes assessed as parent compound remaining at 1 uM incubated for 30 mins; type: ADME, Microsome; conditions: microsomes, 0.5 h, 1 µM
Outline: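 Test compound at 1 μM incubated 30 min with human, rat or mouse liver microsomes (1 mg/mL); parent remaining expressed as %.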

Cytochrome P450 1A2 = target: T1, Cytochrome P450 1A2 (Homo sapiens, UniProt P05177); test: Inhibition of recombinant CYP1A2 (unknown origin) by fluorescence-based assay; type: ADME
T1 sequence (P05177 whole entry): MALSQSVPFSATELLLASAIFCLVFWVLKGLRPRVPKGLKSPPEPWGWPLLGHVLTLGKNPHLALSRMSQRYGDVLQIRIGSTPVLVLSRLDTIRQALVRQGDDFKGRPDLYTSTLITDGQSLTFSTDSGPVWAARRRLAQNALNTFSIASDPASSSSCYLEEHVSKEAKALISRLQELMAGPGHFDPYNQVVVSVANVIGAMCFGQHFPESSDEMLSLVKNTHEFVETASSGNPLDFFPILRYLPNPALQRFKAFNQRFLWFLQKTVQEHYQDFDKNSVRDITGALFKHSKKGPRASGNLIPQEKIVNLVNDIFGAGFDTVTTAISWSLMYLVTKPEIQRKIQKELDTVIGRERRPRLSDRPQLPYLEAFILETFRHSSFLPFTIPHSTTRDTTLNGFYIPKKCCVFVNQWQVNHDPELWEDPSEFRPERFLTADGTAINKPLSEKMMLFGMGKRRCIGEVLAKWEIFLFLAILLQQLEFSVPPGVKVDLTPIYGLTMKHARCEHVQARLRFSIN
Outline: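 Recombinant CYP isoforms (five tested) screened for inhibition in fluorescence-based assays; IC50 in μM.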

[4] = Ratio of drug concentration in CD-1 mouse brain to plasma at 5 mg/kg, po measured after 1 hr; type: ADME, organism-based
Outline: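 Male CD-1 mice dosed once iv (1 mg/kg) or by oral gavage (5 mg/kg). Brain and plasma collected 1 h post dose (n=3/timepoint). Drug levels by HPLC/MS/MS; brain/plasma ratio calculated from these levels.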

[5] = Tmax in CD-1 mouse at 5 mg/kg, po administered as single dose measured up to 24 hrs; type: ADME, organism-based; conditions: in vivo
Outline: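 Male CD-1 mice, 6–8 weeks old, single oral gavage dose in 5% NMP/95% PEG300. Plasma (K3EDTA, retro-orbital, under isoflurane) taken at 0.25, 0.5, 1, 2, 4, 8 and 24 h, n=3/timepoint, analysed by HPLC/MS/MS. Non-compartmental extravascular analysis (Model 200); Tmax taken directly from the data.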

[6] = AUC infinity in CD-1 mouse at 5 mg/kg, po administered as single dose measured up to 24 hrs; type: ADME, organism-based; design: route oral, dose 5 mg/kg, time <=24; conditions: in vivo
Outline: (§2)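 Male CD-1 mice, 6–8 weeks old, single dose by tail vein (1 mg/kg, 3% NMP/45% PEG300/12% ethanol/40% water) or oral gavage (5 mg/kg, 5% NMP/95% PEG300). Retro-orbital plasma sampled 0.083 (iv only) to 24 h, n=3/timepoint, and analysed by HPLC/MS/MS. Non-compartmental analysis. Half-life taken from the terminal phase using ≥3 non-zero points after Tmax.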

[7] = Half life in CD-1 mouse at 5 mg/kg, po administered as single dose measured up to 24 hrs; type: ADME, organism-based; conditions: in vivo; outline: as §2
[8] = In vivo modulation of gamma secretase in transgenic J20 mouse overexpressing human APP assessed as reduction in plasma amyloid beta38 level at 100 mg/kg, po administered via gavage for 3 consecutive days and measured after 4 hrs post last dose on day 3 by meso scale discovery relative to control; type: functional; design: scale not given: the % may be the effect or the level left; conditions: time 3 day; outline: as §1
[9] = In vivo modulation of gamma secretase in transgenic J20 mouse overexpressing human APP assessed as reduction in plasma amyloid beta40 level at 25 mg/kg, po administered via gavage for 3 consecutive days and measured after 4 hrs post last dose on day 3 by meso scale discovery relative to control; type: functional; design: scale not given: the % may be the effect or the level left; conditions: time 3 day; outline: as §1
[10] = In vivo modulation of gamma secretase in transgenic J20 mouse overexpressing human APP assessed as reduction in plasma amyloid beta40 level at 50 mg/kg, po administered via gavage for 3 consecutive days and measured after 4 hrs post last dose on day 3 by meso scale discovery relative to control; type: functional; design: scale not given: the % may be the effect or the level left; conditions: time 3 day; outline: as §1
[11] = In vivo modulation of gamma secretase in transgenic J20 mouse overexpressing human APP assessed as reduction in plasma amyloid beta40 level at 100 mg/kg, po administered via gavage for 3 consecutive days and measured after 4 hrs post last dose on day 3 by meso scale discovery relative to control; type: functional; design: scale not given: the % may be the effect or the level left; conditions: time 3 day; outline: as §1
[12] = In vivo modulation of gamma secretase in transgenic J20 mouse overexpressing human APP assessed as reduction in plasma amyloid beta42 level at 50 mg/kg, po administered via gavage for 3 consecutive days and measured after 4 hrs post last dose on day 3 by meso scale discovery relative to control; type: functional; design: scale not given: the % may be the effect or the level left; conditions: time 3 day; outline: as §1
[13] = Drug level in plasma of transgenic J20 mouse overexpressing human APP at 50 mg/kg, po administered via gavage for 3 consecutive days and measured after 4 hrs post last dose on day 3 by HPLC-MS/MS analysis; type: ADME, organism-based; conditions: time 3 day
Outline: (§3)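 Female J20 mice, 5–6 months old, given 25, 50 or 100 mg/kg orally (5% NMP/95% PEG300) daily for 3 days, n=5/dose. Plasma and brain taken 4 h after the final dose and analysed by LC-MS/MS. LLOQ was 1 ng/mL in plasma and 5 ng/g in brain.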

[14] = Drug level in brain of transgenic J20 mouse overexpressing human APP at 25 mg/kg, po administered via gavage for 3 consecutive days and measured after 4 hrs post last dose on day 3 by HPLC-MS/MS analysis; type: ADME, organism-based; conditions: time 3 day, read-out: Ct; outline: as §3
[15] = Ratio of drug level in brain to plasma of transgenic J20 mouse overexpressing human APP at 100 mg/kg, po administered via gavage for 3 consecutive days and measured after 4 hrs post last dose on day 3 by HPLC-MS/MS analysis; type: ADME, organism-based; conditions: 72 h, time 3 day
Outline: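 Female J20 mice, 5–6 months old (n=5/dose), dosed by oral gavage once daily for 3 days in 5% NMP/95% PEG300 vehicle. Sacrificed 4 h after the day-3 dose. Plasma and brain drug levels measured by LC-MS/MS (LLOQ 1 ng/mL plasma, 5 ng/g brain). Ratio = brain level/plasma level.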

With `COc1nc(-c2csc(Nc3c4c(nn3CCF)CCCC4)n2)ccc1-n1cnc(C)c1` the Activity [1] was 33%, the Activity [2] was “inactive” and the Stabilty [3] was 100%. It also gave an IC50 (Cytochrome P450 1A2) of over 100 µM, a BPR [4] of 0.68 and a Tmax [5] of 1 h. For the same compound, the AUC [6] was 669 ng·h/mL, the t1/2 [7] was 2.6 h and the Activity [8] was 45%. The Activity [9] was 11%, the Activity [10] was 36% and the Activity [11] was 46%. The Activity [12] was 48%, the concentration at 72 h [13] was 639 ng/mL and the concentration at 72 h [14] was 39 ng/g. The BPR [15] was 0.57.

For `CCn1nc2c(c1Nc1nc(-c3ccc(-n4cnc(C)c4)c(OC)n3)cs1)CCC2`, the Activity [1] was 27%, the Activity [2] was “inactive” and the Stabilty [3] was 51%. For the same compound, the IC50 (Cytochrome P450 1A2) was over 100 µM, the BPR [4] was 0.4 and the Tmax [5] was 0.25 h. For the same compound, the AUC [6] was 1257 ng·h/mL, the t1/2 [7] was 5.3 h and the Activity [8] was 50%. For the same compound, the Activity [9] was 19%, the Activity [10] was 31% and the Activity [11] was 68%. The Activity [12] was 40%, the concentration at 72 h [13] was 223 ng/mL and the concentration at 72 h [14] was 31 ng/g. It also gave a BPR [15] of 0.46.

Source: ChEMBL document CHEMBL4699542, “Design and synthesis of novel methoxypyridine-derived gamma-secretase modulators” (Bioorg Med Chem, 2020)
